Measured values of several laboratories.
Each line is one published result; the experiments were not run side by side.
Action: inhibitor
KCNH2: Voltage-gated inwardly rectifying potassium channel KCNH2 (KCNH2, Homo sapiens, UniProt Q12809)
HDAC6: Protein deacetylase HDAC6 (HDAC6, Homo sapiens, UniProt Q9UBN7)
Dihydroorotate dehydrogenase, mitochondrial, putative: Dihydroorotate dehydrogenase, mitochondrial, putative (Plasmodium vivax, UniProt A5K1N1)

The IC50 of `CC1(F)CN(C(=O)Cn2c(=O)c(C(=O)NCc3ccc(Cl)cc3)cc3nc(N4CCOC4=O)cnc32)C1` is reported as 5.62 µM (KCNH2; ion current, patch clamp).
The IC50 of `O=c1oc(-c2ccco2)nc2ccccc12` is reported as > 50 µM (Prothrombin (F2, Homo sapiens, UniProt P00734); enzyme activity, absorbance; pH 7.4).
For `COc1cc2c(cc1OC)CC(=O)N(CCCN(C)C[C@H]1Cc3cc(OC)c(OC)cc31)CC2`, the IC50 was 5.4 µM (Potassium/sodium hyperpolarization-activated cyclic nucleotide-gated channel 1 (Homo sapiens, UniProt O60741); ion current).
For `CC(C)c1cccc(OS(=O)(=O)Oc2cc(F)cc(C(=O)NO)c2)c1`, the IC50 was 0.832 µM (HDAC6; enzyme activity, fluorescence).
`Cc1cc(Nc2nccc(C)n2)cc(-c2cnc([C@@]3(O)CC[C@H](C(=O)NCCCNC(=O)CCc4ccc5n4[B-](F)(F)[N+]4=C(c6ccc[nH]6)C=CC4=C5)C(C)(C)C3)s2)c1` has an IC50 of 0.11 µM (Tyrosine-protein kinase SYK (SYK, Homo sapiens, UniProt P43405); enzyme activity, radiometric).
The IC50 of `COc1cnc2c(cc(C(=O)NCc3ccc(Cl)cc3)c(=O)n2CC(=O)N2CC(C)(F)C2)n1` is reported as 2.91 µM (KCNH2; ion current, patch clamp).
`CCn1ncc2c([C@](O)(c3ccc(C(F)(F)F)c(Cl)c3)C3CC3)n(C)nc2c1=O` gave an IC50 of 0.005 µM (Dihydroorotate dehydrogenase, mitochondrial, putative; enzyme activity, absorbance).
For `CC(C)(C)c1ccc(OS(=O)(=O)Oc2cc(F)cc(C(=O)NO)c2)cc1`, the IC50 was 2.1 µM (HDAC6; enzyme activity, fluorescence).
With `Cn1nc2c(=O)n(C3CC3)ccc2c1[C@](O)(c1cnc(C(F)(F)F)c(Cl)c1)C(F)(F)F` the IC50 was 0.019 µM (Dihydroorotate dehydrogenase, mitochondrial, putative; enzyme activity, absorbance).
`CC1(F)CN(C(=O)Cn2c(=O)c(C(=O)NCc3ccc(Cl)cc3)cc3nc(N4CCCC4=O)cnc32)C1` has an IC50 of > 40 µM (KCNH2; ion current, patch clamp).
For `Cc1c(C(=O)OC2CC2)nn(C)c1Cc1ccc(C(F)(F)F)nc1`, the IC50 was 0.016 µM (Dihydroorotate dehydrogenase, mitochondrial, putative; enzyme activity, absorbance).
For `O=C(NO)c1cncc(OS(=O)(=O)Oc2ccc(C(F)(F)F)cc2)c1`, the IC50 was 0.147 µM (HDAC6; enzyme activity, fluorescence).
`CC[C@@](O)(c1cnc(C(F)(F)F)c(Cl)c1)c1c2cnn(C3CC3)c(=O)c2nn1C` has an IC50 of 0.019 µM (Dihydroorotate dehydrogenase, mitochondrial, putative; enzyme activity, absorbance).
With `O=C(NO)c1cccc(OS(=O)(=O)Oc2ccc3ccccc3c2)c1` the IC50 was 0.091 µM (HDAC6; enzyme activity, fluorescence).
The IC50 of `CCn1cc(C)c2c(C(O)c3ccc(Cl)c(F)c3)n(C)nc2c1=O` (stereo not drawn) is reported as 0.0098 µM (Dihydroorotate dehydrogenase, mitochondrial, putative; enzyme activity, absorbance).
`O=C(NO)c1cc(F)cc(OS(=O)(=O)Oc2ccccc2)c1` gave an IC50 of 0.077 µM (HDAC6; enzyme activity, fluorescence).
`CCOC(=O)c1nn(C)c(Cc2ccc(C(F)(F)F)nc2)c1C` gave an IC50 of 0.088 µM (Dihydroorotate dehydrogenase, mitochondrial, putative; enzyme activity, absorbance).
With `COc1ccc2c(C(=S)N(C)CC(=O)O)cccc2c1C(F)(F)F` the IC50 was 0.057 µM (Aldo-keto reductase family 1 member B10 (AKR1B10, Homo sapiens, UniProt O60218); enzyme activity).
